Converted amounts (≈) assume the structure as drawn. The source made the active and inactive calls. The rule behind the calls is not given here.
What was measured:
Myzus persicae [1] = test: Insecticidal activity against Myzus persicae (green peach aphid) at 25 degC; assay type: functional; settings: read-out: LD50 (the source's name)
Myzus persicae [2] = test: Insecticidal activity against Myzus persicae (green peach aphid) measured in field test; assay type: functional, organism-based
Method in brief: (§1)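 Field trials against aphids in northern, middle and southern China used 10% WP and 20% SC formulations. The design was a randomized complete block with five treatments, applied with a hand sprayer. Untreated cabbage or rice served as the control, and imidacloprid 10% WP was the reference.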

Brevicoryne brassicae = test: Insecticidal activity against Brevicoryne brassicae (cabbage aphids) measured in field test; assay type: functional, organism-based; method in brief: as §1

Row | Structure (SMILES) | LC50 (Myzus persicae [1]) [mg/L] | Activity (Myzus persicae [2]) | Activity (Brevicoryne brassicae)
1 | N/C(=N\[N+](=O)[O-])N(Cc1ccc(Cl)nc1)/N=C/c1ccco1 | 345 (≈ 1070 µM) | Active | Active
2 | C=C/C=N/N(CCCC)/C(N)=N/[N+](=O)[O-] | 328 (≈ 1540 µM) | Active | Active
3 | CCCCCC/C=N/N(Cc1ccc(Cl)nc1)/C(N)=N/[N+](=O)[O-] | 25.5 (≈ 74.7 µM) | Active | Active
4 | CCC/C=N/N(CCCC)/C(N)=N/[N+](=O)[O-] | 367 (≈ 1600 µM) | Active | Active
5 | CCCCN(/N=C/c1ccccc1)/C(N)=N/[N+](=O)[O-] | 1800 (≈ 6820 µM) | Active | Active
6 | CCCCN(/N=C/c1ccc(C)cc1)/C(N)=N/[N+](=O)[O-] | 1080 (≈ 3880 µM) | Active | Active
7 | N/C(=N\[N+](=O)[O-])N(Cc1ccc(Cl)nc1)/N=C/c1ccc(F)cc1 | 1450 (≈ 4130 µM) | Active | Active
8 | C=CCN(/N=C/c1ccccc1Cl)/C(N)=N/[N+](=O)[O-] | 362 (≈ 1290 µM) | Active | Active
9 | CC(C)/C=N/N(Cc1ccc(Cl)nc1)/C(N)=N/[N+](=O)[O-] | 92.5 (≈ 310 µM) | Active | Active
10 | O=[N+]([O-])/N=C1\NCCN1Cc1ccc(Cl)nc1 [IMIDACLOPRID] | 24.2 (≈ 94.7 µM) | Active | Active
11 | N/C(=N\[N+](=O)[O-])N(Cc1ccc(Cl)nc1)/N=C/c1ccccc1[N+](=O)[O-] | 357 (≈ 946 µM) | Active | Active
12 | CCCC/C=N/N(Cc1ccc(Cl)nc1)/C(N)=N/[N+](=O)[O-] [GUADIPYR] | 25.3 (≈ 81 µM) | Active | Active
13 | COc1ccc(/C=N/N(Cc2ccccc2)/C(N)=N/[N+](=O)[O-])cc1 | 3840 (≈ 11700 µM) | Active | Active
14 | CCCCN(/N=C/c1cccc(OC)c1)/C(N)=N/[N+](=O)[O-] | 1800 (≈ 6130 µM) | Active | Active
15 | CCN(/N=C/c1ccc(C)cc1)/C(N)=N/[N+](=O)[O-] | 1020 (≈ 4110 µM) | Active | Active
16 | CCC/C=N/N(Cc1ccc(Cl)nc1)/C(N)=N/[N+](=O)[O-] | 21 (≈ 70.3 µM) | Active | Active
17 | C=CCN(/N=C/c1ccc(C)cc1)/C(N)=N/[N+](=O)[O-] | 744 (≈ 2850 µM) | Active | Active
18 | CC/C=N/N(CCC)/C(N)=N/[N+](=O)[O-] | 283 (≈ 1410 µM) | Active | Active
19 | CC/C=N/N(CC)/C(N)=N/[N+](=O)[O-] | 523 (≈ 2790 µM) | Active | Active
20 | C=CCN(/N=C/CCCC)/C(N)=N/[N+](=O)[O-] | 400 (≈ 1760 µM) | Active | Active

Source: ChEMBL document CHEMBL3045139, “N'-Nitro-2-hydrocarbylidenehydrazinecarboximidamides: design, synthesis, crystal structure, insecticidal activity, and structure-activity relationships” (2012)
